ChEMBL document CHEMBL1125736, “N-[(omega-amino-1-hydroxyalkyl)phenyl]methanesulfonamide derivatives with class III antiarrhythmic activity” (1991)

What was measured:
Canis familiaris [1] = test: Conduction time from Q wave to T wave of lead II electrocardiogram corrected for heart rate was tested in dogs at a dose of 0.1 mg/kg through intravenous administration. (baseline value- 352+/-7); type: functional, Canis lupus familiaris
Canis familiaris [2] = test: Conduction time from Q wave to T wave of lead II electrocardiogram corrected for heart rate was tested in dogs at a dose of 0.3 mg/kg through intravenous administration. (baseline value- 352+/-7); type: functional, Canis lupus familiaris
Oryctolagus cuniculus [3] = species: Oryctolagus cuniculus; test: Tested for conduction time measured at a pacing rate of 3 Hz in vitro with rabbit heart tissue preparations.; type: functional
How it was run: (§1)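 Isolated rabbit heart tissues, all from one heart, each its own baseline; 2 h equilibration, perfusate changed every 15 min, basal stimulation 2 Hz between measurements. Exposed to 10^-7, 10^-6 and 10^-5 M drug, 15 min each; values reported at 10^-5 M as percent change from baseline. Drug solutions prepared daily in glass-distilled water. Force and rate recorded on polygraph.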

Oryctolagus cuniculus [4] = species: Oryctolagus cuniculus; test: Tested for effective refractory period measured at a pacing rate of 1 Hz in vitro with rabbit heart tissue preparations.; type: functional; how it was run: as §1
Canis familiaris [5] = test: Compound was tested in vivo in dogs at a dose of 0.3 mg/kg through intravenous route and time at which sustained ventricular arrhythmias were induced was recorded.(Base line value-3); type: functional, Canis lupus familiaris, Cardiac ventricle
How it was run: (§2)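 Dogs with myocardial infarction were studied 3-9 days after infarction. They were reanesthetized with pentobarbital, ventilated, and electrodes were placed via thoracotomy; blood gases were monitored. Control ERPs and reproducible inducibility were set by programmed electrical stimulation, then cumulative iv doses were given. Agents were in glass-distilled water or NaOH-neutralized saline (pH 6.7-7.0). Animals were counted per category: NI, nonsustained, sustained, VF, or AV block preventing atrial pacing.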

Canis familiaris [6] = test: Conduction time for ventricular refractory period of the second premature stimulus was tested in dogs at a dose of 1.0 mg/kg through intravenous administration. (baseline value- 123+/-4); type: functional, Canis lupus familiaris, Cardiac ventricle
Canis familiaris [7] = test: Compound was tested in vivo in dogs at a dose of 0.1 mg/kg through intravenous route and number of animals in which ventricular fibrillation was induced was recorded.(Base line value-6)
Oryctolagus cuniculus [8] = species: Oryctolagus cuniculus; test: Tested for rate automaticity measured in beats per minute from unpaced right atria of rabbit heart.; type: functional; how it was run: as §1
Canis familiaris [9] = test: Compound was tested in vivo in dogs at a dose of 0.3 mg/kg through intravenous route and time at which ventricular fibrillation was induced was recorded.(Base line value-6); type: functional, Canis lupus familiaris, Cardiac ventricle; how it was run: as §2
Canis familiaris [10] = test: Compound was tested in vivo in dogs at a dose of 0.1 mg/kg through intravenous route and time at which nonsustained ventricular arrhythmias were induced was recorded.(Base line value-1); type: functional, Canis lupus familiaris, Cardiac ventricle; how it was run: as §2
Oryctolagus cuniculus [11] = species: Oryctolagus cuniculus; test: Tested for effective refractory period measured at a pacing rate of 3 Hz in vitro with rabbit heart tissue preparations.; type: functional; set-up: unit: %; how it was run: as §1
Canis familiaris [12] = test: Conduction time for ventricular refractory period of the second premature stimulus was tested in dogs at a dose of 0.3 mg/kg through intravenous administration. (baseline value- 123+/-4); type: functional, Canis lupus familiaris, Cardiac ventricle
Canis familiaris [13] = test: Conduction time for ventricular refractory period of the second premature stimulus was tested in dogs at a dose of 0.1 mg/kg through intravenous administration. (baseline value- 123+/-4); type: functional, Canis lupus familiaris, Cardiac ventricle
Canis familiaris [14] = test: Compound was tested in vivo in dogs at a dose of 1.0 mg/kg through intravenous route and time at which sustained ventricular arrhythmias were induced was recorded.(Base line value-3); type: functional, Canis lupus familiaris, Cardiac ventricle; how it was run: as §2
Canis familiaris [15] = test: Conduction time from the atrium to His bundle was tested in dogs at a dose of 0.3 mg/kg through intravenous administration. (baseline value- 73+/-3 ); type: functional, Canis lupus familiaris
Canis familiaris [16] = test: Conduction time from Q wave to T wave of lead II electrocardiogram corrected for heart rate was tested in dogs at a dose of 1.0 mg/kg through intravenous administration. (baseline value- 352+/-7); type: functional, Canis lupus familiaris
Canis familiaris [17] = test: Compound was tested in vivo in dogs at a dose of 1.0 mg/kg through intravenous route and time at which ventricular arrhythmias were not indicible was recorded.(Base line value-1); type: functional, Canis lupus familiaris, Cardiac ventricle; how it was run: as §2
Canis familiaris [18] = test: Compound was tested in vivo in dogs at a dose of 0.1 mg/kg through intravenous route and time at which sustained ventricular arrhythmias were induced was recorded.(Base line value-3); type: functional, Canis lupus familiaris, Cardiac ventricle; how it was run: as §2
Canis familiaris [19] = test: Compound was tested in vivo in dogs at a dose of 1.0 mg/kg through intravenous route and time at which nonsustained ventricular arrhythmias were induced was recorded.(Base line value-1); type: functional, Canis lupus familiaris, Cardiac ventricle; how it was run: as §2
Canis familiaris [20] = test: Conduction time from the His bundle to the onset of ventricular depolarizations was tested in dogs at a dose of 0.3 mg/kg through intravenous administration. (baseline value- 17+/-1 ); type: functional, Canis lupus familiaris, Cardiac ventricle
Canis familiaris [21] = test: Compound was tested in vivo in dogs at a dose of 1.0 mg/kg through intravenous route and time at which ventricular fibrillation was induced was recorded.(Base line value-6); type: functional, Canis lupus familiaris, Cardiac ventricle; how it was run: as §2
Canis familiaris [22] = test: Conduction time from the His bundle to the onset of ventricular depolarizations was tested in dogs at a dose of 1.0 mg/kg through intravenous administration. (baseline value- 17+/-1 ); type: functional, Canis lupus familiaris, Cardiac ventricle
Canis familiaris [23] = test: Conduction time for ventricular refractory period of the first premature stimulus was tested in dogs at a dose of 0.1 mg/kg through intravenous administration. (baseline value- 137+/-4); type: functional, Canis lupus familiaris, Cardiac ventricle
Oryctolagus cuniculus [24] = species: Oryctolagus cuniculus; test: Tested for conduction time measured at a pacing rate of 1 Hz in vitro with rabbit heart tissue preparations.; type: functional; how it was run: as §1
Canis familiaris [25] = test: Conduction time from the atrium to His bundle was tested in dogs at a dose of 1.0 mg/kg through intravenous administration. (baseline value- 73+/-3 ); type: functional, Canis lupus familiaris
Canis familiaris [26] = test: Conduction time for ventricular refractory period of the first premature stimulus was tested in dogs at a dose of 1.0 mg/kg through intravenous administration. (baseline value- 137+/-4); type: functional, Canis lupus familiaris, Cardiac ventricle
Canis familiaris [27] = test: Compound was tested in vivo in dogs at a dose of 0.3 mg/kg through intravenous route and time at which ventricular arrhythmias were not indicible was recorded.(Base line value-1); type: functional, Canis lupus familiaris, Cardiac ventricle; how it was run: as §2
Canis familiaris [28] = test: Conduction time from the atrium to His bundle was tested in dogs at a dose of 0.1 mg/kg through intravenous administration. (baseline value- 73+/-3 ); type: functional, Canis lupus familiaris
Oryctolagus cuniculus [29] = species: Oryctolagus cuniculus; test: Tested for force of contraction measured in mg at a pacing rate of 2 Hz in vitro with rabbit heart tissue preparations.; type: functional; how it was run: as §1
Canis familiaris [30] = test: Compound was tested in vivo in dogs at a dose of 0.3 mg/kg through intravenous route and time at which nonsustained ventricular arrhythmias were induced was recorded.(Base line value-1); type: functional, Canis lupus familiaris, Cardiac ventricle; how it was run: as §2
Canis familiaris [31] = test: Conduction time from the His bundle to the onset of ventricular depolarizations was tested in dogs at a dose of 0.1 mg/kg through intravenous administration. (baseline value- 17+/-1 ); type: functional, Canis lupus familiaris, Cardiac ventricle
Canis familiaris [32] = test: Compound was tested in vivo in dogs at a dose of 0.1 mg/kg through intravenous route and time at which ventricular arrhythmias were not indicible was recorded.(Base line value-1); type: functional, Canis lupus familiaris, Cardiac ventricle; how it was run: as §2
Canis familiaris [33] = test: Conduction time for ventricular refractory period of the first premature stimulus was tested in dogs at a dose of 0.3 mg/kg through intravenous administration. (baseline value- 137+/-4); type: functional, Canis lupus familiaris, Cardiac ventricle

## CCCCCCCN(CC)CCCC(O)c1ccc(NS(C)(=O)=O)cc1 (stereo not drawn) [IBUTILIDE]
Canis familiaris [1]
  Time: 372 ms
Canis familiaris [2]
  Time: 387 ms
Oryctolagus cuniculus [3]
  CT3: 31.2
Oryctolagus cuniculus [4]
  ERP1: 18
Canis familiaris [5]
  Time: 0 animals
Canis familiaris [6]
  Time: 128 ms
Canis familiaris [7]
  number of animals: 1 animals
Oryctolagus cuniculus [8]
  Rate: -22
Canis familiaris [9]
  Time: 2 animals
Canis familiaris [10]
  Time: 5 animals
Oryctolagus cuniculus [11]
  ERP3: 15.8
Canis familiaris [12]
  Time: 139 ms
Canis familiaris [13]
  Time: 137 ms
Canis familiaris [14]
  Time: 0 animals
Canis familiaris [15]
  Time: 75 ms
Canis familiaris [16]
  Time: 364 ms
Canis familiaris [17]
  Time: 4 animals
Canis familiaris [18]
  Time: 2 animals
Canis familiaris [19]
  Time: 2 animals
Canis familiaris [20]
  Time: 17 ms
Canis familiaris [21]
  Time: 1 animals
Canis familiaris [22]
  Time: 17 ms
Canis familiaris [23]
  Time: 151 ms
Oryctolagus cuniculus [24]
  CT1: 14.6
Canis familiaris [25]
  Time: 77 ms
Canis familiaris [26]
  Time: 146 ms
Canis familiaris [27]
  Time: 5 animals
Canis familiaris [28]
  Time: 73 ms
Oryctolagus cuniculus [29]
  FOC: 1.9
Canis familiaris [30]
  Time: 2 animals
Canis familiaris [31]
  Time: 16 ms
Canis familiaris [32]
  Time: 3 animals
Canis familiaris [33]
  Time: 154 ms
